Measured values of several laboratories.
Protocols differ between the studies behind these lines.
Target: Serine/threonine-protein kinase MAK (MAK, Homo sapiens, UniProt P20794)
Sequence (P20794 1-623, as in one of the studies): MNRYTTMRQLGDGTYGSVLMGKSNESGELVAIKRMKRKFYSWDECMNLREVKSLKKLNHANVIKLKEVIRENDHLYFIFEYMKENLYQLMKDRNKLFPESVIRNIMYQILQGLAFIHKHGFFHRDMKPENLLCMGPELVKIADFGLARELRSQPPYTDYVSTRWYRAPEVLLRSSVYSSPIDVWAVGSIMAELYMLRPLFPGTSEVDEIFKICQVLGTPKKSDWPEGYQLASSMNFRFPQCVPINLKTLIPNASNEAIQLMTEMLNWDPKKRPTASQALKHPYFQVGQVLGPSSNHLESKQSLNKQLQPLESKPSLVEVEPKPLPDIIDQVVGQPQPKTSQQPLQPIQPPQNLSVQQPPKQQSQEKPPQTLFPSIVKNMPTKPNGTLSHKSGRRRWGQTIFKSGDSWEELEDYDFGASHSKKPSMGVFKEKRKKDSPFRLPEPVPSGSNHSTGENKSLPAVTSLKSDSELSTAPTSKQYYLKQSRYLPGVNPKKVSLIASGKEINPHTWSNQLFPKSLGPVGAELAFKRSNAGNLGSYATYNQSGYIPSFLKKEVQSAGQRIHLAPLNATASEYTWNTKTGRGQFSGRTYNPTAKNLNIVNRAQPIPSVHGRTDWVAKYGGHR

SMILES | effect on | method | concentration | remaining binding
O=C(NCCCN1CCOCC1)c1ccc(Nc2nccc(-c3cc4ccccc4s3)n2)cc1 | binding | competition with immobilised ligand | 1 µM | 100%
COc1ccnn2ncc(-c3ccnc(N(C)C)n3)c12 | binding |  | 1 µM | 100%
CCCCN(CCCC)C(=O)CN1C[C@H](c2cc(OC)c3c(c2)OCO3)[C@@H](C(=O)O)[C@@H]1CC(C)(C)CCC | cell-free assay | competition with immobilised ligand | 1 µM | 100%
c1cncc(-c2cccc(Nc3nccc(NC4CCCCC4)n3)c2)c1 | binding | competition with immobilised ligand | 10 µM | 61%
C[C@@H]1CCN(c2nccc(-c3cnn4ncccc34)n2)C1 | binding |  | 1 µM | 97%
CNC(=O)[C@@H]1CC[C@@H](n2c(-c3ccc4cnccc4c3)nc3ccc(C(=O)NCc4cccc(C(N)=O)c4)cc32)C1 | binding | competition with immobilised ligand | 1 µM | 80%
C=CC(=O)N1CCC(C(=O)NCC(=O)N2CCN(c3nc(-c4cnc(N)nc4C(F)F)nc(N4CCOCC4)n3)CC2)CC1 | binding | competition with immobilised ligand | 1 µM | 100%
F[C@@H]1CCN(c2nccc(-c3cnn4ncccc34)n2)C1 | binding |  | 1 µM | 86%
O=C1CCc2cc(Nc3cc(OC4CCOCC4)c([N+](=O)[O-])cc3Cl)ccc2N1 | cell-free assay | competition with immobilised ligand | 1 µM | 100%
Cc1cnn2ncc(-c3ccnc(N(C)C)n3)c2c1 | binding |  | 1 µM | 46%
Cc1cnc(Nc2ccc(C(=O)N3CCC(N4CCCC4)CC3)cc2)nc1-c1cc2ccccc2s1 | binding | competition with immobilised ligand | 1 µM | 100%
CS(=O)(=O)N1CCCC(NC(=O)[C@H](CCC2CCCCC2)NC(=O)c2ccc(CNC(=O)c3cnc4ccccn34)cc2)C1 (stereo partly shown) | cell-free assay | competition with immobilised ligand | 0.1 µM | 100%
N[C@H]1CCN(c2nccc(-c3cnn4ncccc34)n2)C1 | binding |  | 1 µM | 78%
O=C(O)[C@H]1[C@H](Cn2nnc3ccccc3c2=O)CC[C@@H]1C(=O)c1ccc(OCCC2CCOCC2)cc1 | binding | competition with immobilised ligand | 1 µM | 95%
C[C@@H](c1ccc(-n2cnc3c(N)ncnc32)cc1)N1CCc2nn(C)c(Cc3ccccc3)c2C1=O | binding | competition with immobilised ligand | 0.1 µM | 82%
O=C(Nc1cccnn1)N1CCC(=Cc2cccc(Oc3ccc(C(F)(F)F)cn3)c2)CC1 | cell-free assay | competition with immobilised ligand | 1 µM | 100%
CN(C)c1nccc(-c2cnn3ncccc23)n1 | binding |  | 1 µM | 100%
NS(=O)(=O)c1cc(NC(=O)Cc2ccccc2)ccc1Oc1cccc(Cl)c1 | cell-free assay | competition with immobilised ligand | 1 µM | 100%
Nc1ncc2c(n1)-c1c([nH]c3ccc(C#CC4CC4)cc13)CCCC2 | binding | competition with immobilised ligand | 1 µM | 100%
O=C(c1ccc(Nc2nccc(-c3cc4ccccc4s3)n2)cc1)N1CCC(N2CCCC2)CC1 | binding | competition with immobilised ligand | 1 µM | 100%
O=C(Nc1c[nH]nc1C(=O)NC1CCNCC1)c1cc(F)cc(F)c1 | binding | competition with immobilised ligand | 1 µM | 78%
COc1cnc(Nc2cccc(S(N)(=O)=O)c2)nc1N1CCN(c2ccccc2)C(=O)C1 | binding | competition with immobilised ligand | 1 µM | 96%
